# Reference: paper PMC2963086 (Analytical biochemistry, 2010)
# “And” between values parts separate entries of the source, which are not always exact repeats. Equal entries are not always repeated. Where two headings read alike, the source gives them in different places.
# T1: Malate dehydrogenase (MDH) (Sus scrofa, UniProt P00346)
# T1 sequence (P00346 25-338): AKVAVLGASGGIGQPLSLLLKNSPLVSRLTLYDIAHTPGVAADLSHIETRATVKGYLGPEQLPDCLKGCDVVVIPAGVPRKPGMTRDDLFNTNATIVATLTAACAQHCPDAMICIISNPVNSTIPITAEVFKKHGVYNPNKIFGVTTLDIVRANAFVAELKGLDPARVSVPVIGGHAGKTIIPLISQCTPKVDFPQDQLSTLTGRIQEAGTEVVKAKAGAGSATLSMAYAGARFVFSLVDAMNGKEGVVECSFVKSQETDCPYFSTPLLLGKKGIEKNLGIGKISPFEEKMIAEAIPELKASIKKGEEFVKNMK
# T2: Formate dehydrogenase (FDH) (Candida boidinii, UniProt O13437)
# T2 sequence (O13437 1-364): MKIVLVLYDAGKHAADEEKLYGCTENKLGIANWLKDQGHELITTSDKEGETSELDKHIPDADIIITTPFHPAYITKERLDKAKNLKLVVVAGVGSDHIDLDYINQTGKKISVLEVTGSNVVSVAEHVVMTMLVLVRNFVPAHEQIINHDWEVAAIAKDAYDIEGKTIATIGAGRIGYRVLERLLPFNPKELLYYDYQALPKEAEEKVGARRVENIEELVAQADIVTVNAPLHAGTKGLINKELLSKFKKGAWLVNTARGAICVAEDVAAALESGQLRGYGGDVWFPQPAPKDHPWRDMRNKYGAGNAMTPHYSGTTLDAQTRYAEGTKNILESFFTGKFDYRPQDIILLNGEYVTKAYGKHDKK
# B1: Formate dehydrogenase (FDH) ([Candida] boidinii) (protein)
# chain: MKIVLVLYDAGKHAADEEKLYGCTENKLGIANWLKDQGHELITTSDKEGETSELDKHIPDADIIITTPFHPAYITKERLDKAKNLKLVVVAGVGSDHIDLDYINQTGKKISVLEVTGSNVVSVAEHVVMTMLVLVRNFVPAHEQIINHDWEVAAIAKDAYDIEGKTIATIGAGRIGYRVLERLLPFNPKELLYYDYQALPKEAEEKVGARRVENIEELVAQADIVTVNAPLHAGTKGLINKELLSKFKKGAWLVNTARGAICVAEDVAAALESGQLRGYGGDVWFPQPAPKDHPWRDMRNKYGAGNAMTPHYSGTTLDAQTRYAEGTKNILESFFTGKFDYRPQDIILLNGEYVTKAYGKHDKK
# Columns and labels:
# [1] = test system: formate dehydrogenase (FDH); conditions: azide anion with FDH; cited from earlier work
# [2] = test system: Glucose dehydrogenase (GDH); experiment: Enzymatic reaction assay, initial rates; assay type: biochemical, Bacillus megaterium
# Summary of the method: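 Commercial Bacillus megaterium GDH in a 1 mL UV cuvette with 0.1 M phosphate buffer, pH 7.5, and azo-NAD+ as coenzyme. Initial rates taken over 2 min from the absorbance rise at 340 nm (azo-NADH). Km and kcat obtained by fitting rates against azo-NAD+ concentration to the Michaelis–Menten equation, with Vmax = [E]·kcat.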
# [3] = target: T1, Malate dehydrogenase (MDH); experiment: ITC binding of azo-NAD^+ to malate dehydrogenase; assay type: Porcine heart mitochondria (sus scrofa); conditions: pH 7.5
# Summary of the method: (§1)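 Isothermal titration calorimetry at pH 7.5 with commercial enzymes: Candida boidinii FDH and porcine heart mitochondrial MDH. Titrations of azo-NAD+ with enzyme; for the MDH ternary complex, malate is present. Heats of dilution subtracted from raw heats. Integrated heats fitted to a single-site binding model to give Kd.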
# [4] = Stability in phosphate buffer by UV absorbance ratio 260/303 nm; assay type: physicochemical; conditions: phosphate buffer pH 7.5, 24 hrs, 25 °C
# [5] = Solubility of the solid analog; assay type: physicochemical; conditions: phosphate buffer and methanol at room temperature
# [6] = target: T1, Malate dehydrogenase (MDH); experiment: Enzymatic reaction assay, competitive inhibition, initial rates; assay type: biochemical, Porcine heart mitochondria (sus scrofa)
# [7] = target: T2, Formate dehydrogenase (FDH); experiment: ITC binding of azo-NAD^+ to formate dehydrogenase; conditions: Kd (Binary), FDH binary complex, pH 7.5
# Summary of the method: as §1
# [8] = target: T2, Formate dehydrogenase (FDH); experiment: Enzymatic reaction assay, initial rates; assay type: biochemical
# [9] = target: Glucose dehydrogenase (GDH); experiment: Fluorescence titration; assay type: binding, Bacillus megaterium; conditions: read-out: Kd (Binary); GDH binary complex; fluorescence experiments; pH 7.5
# [10] = target: T2, Formate dehydrogenase (FDH); conditions: native NAD^+, cited from earlier work
# [11] = test system: Glucose dehydrogenase (GDH); conditions: native NAD^+; cited from earlier work
# [12] = target: T1, Malate dehydrogenase (MDH); conditions: native NAD^+, 37; cited from earlier work
# [13] = substrate: [N-]=[N+]=Nc1ccc[n+]([C@@H]2O[C@H](COP(=O)([O-])OP(=O)(O)OC[C@H]3O[C@@H](n4cnc5c(N)ncnc54)[C@H](O)[C@@H]3O)[C@@H](O)[C@H]2O)c1; experiment: Enzymatic reaction assay, initial rates; assay type: biochemical, Candida boidinii; conditions: other: FDH, azo-NAD^+ as substrate, 0.1 M phosphate buffer pH 7.5
# [14] = azo-NAD^+ as substrate, 0.1 M phosphate buffer pH 7.5
molecule,measurement,setting,value
[N-]=[N+]=[N-] [azide anion],binding constant,[1],nanomolar
[N-]=[N+]=Nc1ccc[n+]([C@@H]2O[C@H](COP(=O)([O-])OP(=O)(O)OC[C@H]3O[C@@H](n4cnc5c(N)ncnc54)[C@H](O)[C@@H]3O)[C@@H](O)[C@H]2O)c1 [azo-NAD^+],behaviour as substrate or inhibitor,[2],substrate
same,Km,[2]; [14],72 µM
same,kcat,[2]; [14],344 s⁻¹
same,Kd,"[3]; Kd (Binary), MDH binary complex",152 µM
same,Kd,"[3]; Kd (Ternary), MDH ternary complex with substrate malate",70 µM
same,stability (ratio of UV absorbance 260 nm/303 nm unchanged),[4],stable
same,solubility,[5],soluble
same,Ki,[6],83 µM
same,behaviour as substrate or inhibitor,[6]; MDH,competitive inhibitor
same,Kd,[7],63 µM
same,behaviour as substrate or inhibitor,[8],substrate
same,Kd,[9],300 µM
"NC(=O)c1ccc[n+]([C@@H]2O[C@H](COP(=O)([O-])OP(=O)(O)OC[C@H]3O[C@@H](n4cnc5c(N)ncnc54)[C@H](O)[C@@H]3O)[C@@H](O)[C@H]2O)c1 [NAD^+, nicotinamide adenine dinucleotide]",kcat (turnover number),[10]; Candida Boidinii FDH,3.7 s^−1 and 3.7 ^c s^−1
same,Km,[10]; FDH,90 µM
same,Km,[11],370 µM
same,kcat,[11],390 ^d s^−1
same,kcat,"[6]; MDH, native NAD^+, no reference given",45 s⁻¹
same,Km,[12],140 µM
B1,Km,[13],378 µM
same,kcat,[13],7.5 s⁻¹
